Measured values published in ChEMBL document CHEMBL1641569, “Synthetic conjugates of genistein affecting proliferation and mitosis of cancer cells” (Bioorg Med Chem, 2011).
Each block holds one compound with its values, some of them ahead of it. The source made the active and inactive calls. The rule behind the calls is not given here.

Assays:
[1] = system: HCT-116; experiment: Cytotoxicity against human HCT116 cells after 72 hrs by MTT assay; assay type: functional, cell-based; conditions: HCT-116, 72 h
[2] = system: HCT-116; experiment: Inhibition of mitosis in human HCT116 cells assessed as mitotic index at 20 uM after 24 hrs by fluorescence assay; assay type: functional
In short: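 Cells treated 24 h, collected as for cell cycle analysis, cytospun, fixed in cold methanol, stained with 3 µM DAPI; mitotic cells counted among 1000 cells under 40× objective. Mean ± SD from three independent experiments.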

[3] = system: SK-BR-3; experiment: Cytotoxicity against human SKBR3 cells after 72 hrs by SRB assay; assay type: functional, cell-based; conditions: SK-BR-3, 72 h
In short: (§1)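 Cells plated at 2 × 10³ per well 24 h before continuous 72 h exposure to a concentration series; fixed with cold 50% TCA 1 h at 4 °C, stained with 0.4% sulforhodamine B in 1% acetic acid 30 min, bound dye extracted in 10 mM Tris base, OD 540 nm. Viability as % of DMSO control; IC50 = concentration reducing viability 50%; triplicates, ≥3 experiments.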

[4] = system: MCF7; experiment: Cytotoxicity against human MCF7 cells after 72 hrs by SRB assay; assay type: functional, cell-based; conditions: MCF7, 72 h; in short: as §1
[5] = system: HT-29; experiment: Cytotoxicity against human HT-29 cells after 72 hrs by SRB assay; assay type: functional, cell-based; conditions: HT-29, 72 h; in short: as §1
[6] = system: Caco-2; experiment: Cytotoxicity against human Caco2 cells after 72 hrs by MTT assay; assay type: functional, cell-based; conditions: Caco-2, 72 h
In short: (§2)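 Cells seeded at 2 × 10³ per well, 24 h later exposed continuously 72 h to varying concentrations; then 0.5 mg/mL MTT in phenol red-free DMEM 3 h at 37 °C, formazan dissolved in 2-propanol/HCl, OD 570 nm. Viability relative to DMSO vehicle; IC50 = concentration reducing viability by 50%; triplicate wells, at least three independent experiments, mean ± SD.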

[7] = system: LoVo; experiment: Cytotoxicity against human LoVo cells after 72 hrs by MTT assay; assay type: functional, cell-based; in short: as §2
[8] = system: T98G; experiment: Cytotoxicity against human T98G cells after 72 hrs by SRB assay; assay type: functional, cell-based; in short: as §1
[9] = system: DU-145; experiment: Cytotoxicity against human DU145 cells after 72 hrs by MTT assay; assay type: functional, cell-based; conditions: DU-145, 72 h; in short: as §2
[10] = system: LNCaP; experiment: Cytotoxicity against human LNCAP cells after 72 hrs by SRB assay; assay type: functional, cell-based; in short: as §1
[11] = system: PC-3; experiment: Cytotoxicity against human PC3 cells after 72 hrs by MTT assay; assay type: functional, cell-based; conditions: PC-3, 72 h; in short: as §2
[12] = system: A549; experiment: Cytotoxicity against human A549 cells after 72 hrs by SRB assay; assay type: functional, cell-based; conditions: A549, 72 h; in short: as §1
[13] = system: AGS; experiment: Cytotoxicity against human AGS cells after 72 hrs by MTT assay; assay type: functional, cell-based; in short: as §2
[14] = system: HCT-116; experiment: Cell cycle arrest in human HCT116 cells assessed as accumulation at G2/M phase at 5 to 20 uM after 24 hrs by propidium iodide staining-based flow cytometry; assay type: functional
In short: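 Subconfluent cultures exposed continuously to compound; floating and trypsinized adherent cells pooled, PBS-washed, fixed in ice-cold 70% ethanol 30 min, RNase (100 µg/mL) treated, stained with propidium iodide, DNA content measured by flow cytometry to give G1, S, G2/M, apoptotic (sub-G1) and polyploid fractions. Experiments repeated at least twice.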

[15] = Solubility of the compound at 20 uM

SMILES: CC(=O)OC[C@H]1O[C@@H](O[C@H]2C=C[C@@H](OCCCCCOc3cc(O)c4c(=O)c(-c5ccc(O)cc5)coc4c3)O[C@@H]2COC(C)=O)[C@H](OC(C)=O)[C@@H](OC(C)=O)[C@H]1OC(C)=O
IC50 [1]: > 20 µM

SMILES: CC(=O)OC[C@H]1O[C@H](OCCCOc2cc(O)c3c(=O)c(-c4ccc(O)cc4)coc3c2)C=C[C@@H]1OC(C)=O
IC50 [1]: 19.9 µM

SMILES: O=c1c(-c2ccc(O)cc2)coc2cc(O)cc(O)c12 [GENISTEIN]
IC50 [1]: 34.9 µM
Activity [2]: 1.8
IC50 [3]: 96.7 µM
IC50 [4]: 62.7 µM
IC50 [5]: 52.8 µM
IC50 [6]: > 100 µM
IC50 [7]: 15.9 µM
IC50 [8]: 89.4 µM
IC50 [9]: 47.3 µM
IC50 [10]: 30.7 µM
IC50 [11]: 65.2 µM
IC50 [12]: 43.1 µM
IC50 [13]: 41.7 µM

SMILES: CC(=O)O[C@@H]1C=C[C@H](OCCOc2cc(O)c3c(=O)c(-c4ccc(O)cc4)coc3c2)O[C@H]1C
IC50 [1]: 9.32 µM
Activity [14]: inactive
Activity [2]: 1.3

solubility [15]: Insoluble
SMILES: CC(=O)OC[C@H]1O[C@@H](O[C@H]2C=C[C@@H](OCCOc3cc(O)c4c(=O)c(-c5ccc(O)cc5)coc4c3)O[C@@H]2COC(C)=O)[C@H](OC(C)=O)[C@@H](OC(C)=O)[C@H]1OC(C)=O
IC50 [1]: > 20 µM

SMILES: O=c1c(-c2ccc(O)cc2)coc2cc(OCCO)cc(O)c12
IC50 [1]: 25 µM
